Blank lines part the entries; values can stand above or below the compound they belong to.
Tests used:
[1] = Pharmacokinetics of BBR, M1 and M2 in vivo after single oral administration; settings: ICR mice; for level in plasma (below the lower limit of quantitation): any of the time points; for AUC(0-t) / AUC(0-inf) / Cmax / MRT last / MRT inf / half-life: ICR, mouse, plasma, po, 200 mg/kg, two-compartment model, mean ± SD; for AUC(0-t): AUC(0–24 h); for AUC(0-t) / AUC(0-inf) / Cmax / MRT last / MRT inf: BBR in plasma; for MRT last: MRT(0–24 h); for MRT inf: MRT(0−∞); for half-life: t1/2, BBR in plasma
Procedure, shortened: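 Male ICR mice, fasted 12 h, got a single oral dose of BBR 200 mg/kg + voriconazole 30 mg/kg, with food allowed after 3 h. Retrobulbar blood was drawn into heparinised tubes at 0.17–24 h (11 times) and stored at −20 °C. 100 μL plasma was precipitated with 300 μL methanol containing internal standard. BBR, M1 and M2 were measured by LC-MS/MS, with a curve of 1–1000 ng/mL and a lower limit of quantitation of 1 ng/mL.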

CYP51 enzyme lysate = CYP51 enzyme lysate (Saccharomyces cerevisiae, UniProt P10614); test: Enzymatic reaction in recombinant CYP51 enzyme lysate; assay type: biochemical, Saccharomyces cerevisiae S288C; settings: NADPH 0.5 mM, 0-4 h
mice gut microbiota = test: Metabolism of BBR by the mice gut microbiota in vitro; assay type: in vitro ADME; settings: BBR 50 mg/mL + voriconazole 3.5 μg/mL vs BBR group
Procedure, shortened: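 Mouse colon contents were homogenised anaerobically, 1 g in 20 mL autoclaved anaerobic medium, and preincubated 60 min at 37 °C under N₂. 1 mL culture received 10 μL methanol solution (BBR 50 mg/mL + voriconazole 3.5 μg/mL, BBR alone, or methanol control), was sealed and incubated at 37 °C for 12–72 h. It was quenched with methanol, centrifuged, diluted 50-fold and precipitated with methanol plus internal standard. BBR, M1 and M2 were measured by LC-MS/MS (ESI+), curve 1–1000 ng/mL.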

[2] = system: mouse intestinal microsomes; test: Metabolism of BBR in mouse intestinal microsomes in vitro; assay type: in vitro ADME; settings: BBR 50 mg/mL + voriconazole 3.5 μg/mL
[3] = system: E. faecalis, S. epidermidis, E. cloacae, and E. faecium; test: Metabolism of BBR in the four standard bacterial strains; assay type: in vitro ADME; settings: BBR 50 mg/mL + voriconazole 3.5 μg/mL, 72 h
Procedure, shortened: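 Plate-counted strains, equalised in density, were put in anaerobic medium (100 μL culture + 0.9 mL), N₂-flushed, sealed and preincubated 1 h at 37 °C. Each got 10 μL BBR (50 mg/mL solution) ± voriconazole (3.5 μg/mL solution) or methanol control and was incubated 48 and 72 h. It was quenched with 1 mL methanol containing internal standard and centrifuged. BBR, M1 and M2 were measured by LC-MS/MS (curve 1–1000 ng/mL) and % BBR metabolism calculated.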

CYP51 = test: Activity of CYP51 in four standard bacterial strains; assay type: cell-based, E. faecalis, S. epidermidis, E. cloacae, and E. faecium
Procedure, shortened: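 The four strains were resuscitated, plate-counted and diluted to equal density. 100 μL culture went into 0.9 mL sterile anaerobic medium, N₂-flushed, sealed and held at 37 °C. Groups were methanol control, 10 μL of 50 mg/mL BBR, or BBR plus 3.5 μg/mL voriconazole. After 48 and 72 h, cells were sonicated and CYP51 activity was measured by sterol 14α-demethylase ELISA kit.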

gut microbiota = test: 16S rRNA analysis of the feces of ICR mice after oral administration; assay type: in vivo
[4] = cited from earlier work
[5] = oral BBR 200 mg/kg + voriconazole 30 mg/kg
[6] = feces 24 h after oral BBR, vs control group, P < 0.05

Chain of CYP51 enzyme lysate (P10614 2-530): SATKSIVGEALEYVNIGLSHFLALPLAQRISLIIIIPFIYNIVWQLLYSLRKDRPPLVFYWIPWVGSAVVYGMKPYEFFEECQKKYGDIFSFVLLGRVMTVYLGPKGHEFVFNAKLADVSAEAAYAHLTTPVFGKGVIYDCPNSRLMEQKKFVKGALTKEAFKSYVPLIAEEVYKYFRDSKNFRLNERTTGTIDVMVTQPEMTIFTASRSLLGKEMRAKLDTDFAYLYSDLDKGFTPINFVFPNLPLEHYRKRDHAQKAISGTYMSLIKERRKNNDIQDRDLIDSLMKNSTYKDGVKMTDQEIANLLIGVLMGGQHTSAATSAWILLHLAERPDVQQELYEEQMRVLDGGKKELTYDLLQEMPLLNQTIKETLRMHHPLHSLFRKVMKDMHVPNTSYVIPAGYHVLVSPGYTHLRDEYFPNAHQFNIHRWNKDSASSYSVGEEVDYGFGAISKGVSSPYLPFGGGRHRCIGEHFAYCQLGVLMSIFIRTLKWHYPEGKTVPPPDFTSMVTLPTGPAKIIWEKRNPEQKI

SMILES: CC(C)=CCC[C@@H](C)[C@H]1CC[C@@]2(C)C3=C(CC[C@]12C)[C@@]1(C)CC[C@H](O)C(C)(C)[C@@H]1CC3 [Lanosterol]
production ratio of demethylated metabolite FF-MAS (CYP51 enzyme lysate; lanosterol 10 μg/mL, CYP51 enzyme lysate): increased significantly

SMILES: C[C@@H](c1ncncc1F)[C@](O)(Cn1cncn1)c1ccc(F)cc1F [voriconazole]
percentage of residual BBR after the addition of voriconazole (mice gut microbiota): significantly increased
production of M1 after the addition of voriconazole (mice gut microbiota): significantly decreased
production of M2 after the addition of voriconazole (mice gut microbiota): significantly decreased
decrease of production of M1 after adding voriconazole ([2]; 30 min): 21%
decrease of production of M2 after adding voriconazole ([2]; 30 min): 28%
decrease of production of M1 after adding voriconazole ([2]; 60 min): 25%
decrease of production of M2 after adding voriconazole ([2]; 60 min): 26%
decrease of production of M1 after adding voriconazole ([2]; 120 min): 20%
decrease of production of M2 after adding voriconazole ([2]; 120 min): 30%
level of M2 produced by each strain after the addition of voriconazole [3]: below the lower limit of quantitation
level of M1 produced by each strain after the addition of voriconazole ([3]; vs BBR group): significantly reduced
CYP51 activity after the addition of voriconazole (CYP51; four strains, BBR 50 mg/mL + voriconazole 3.5 μg/mL, 72 h): reduced
abundances of Parabacteroides, Tyzzerella 3, Rikenellaceae RC9 gut group, Roseburia, Tyzzerella, Ruminococcus 1 and Porphyromonadaceae after the addition of voriconazole (gut microbiota; oral BBR 200 mg/kg + voriconazole 30 mg/kg vs BBR 200 mg/kg (Fig. S3)): did not change significantly

SMILES: COc1ccc2cc3[n+](cc2c1OC)CCc1cc2c(cc1-3)OCO2 [BBR, Berberine]
AUC(0-t) [1, 5]: 299 ± 56.4 ng·h/mL
AUC(0-t) ([1]; oral BBR 200 mg/kg): 272 ± 68.4 ng·h/mL
AUC(0-inf) [1, 5]: 388 ± 103 ng·h/mL
AUC(0-inf) ([1]; oral BBR 200 mg/kg): 334 ± 79.3 ng·h/mL
Cmax [1, 5]: 64.5 ± 20.1 ng/mL
Cmax ([1]; oral BBR 200 mg/kg): 44.3 ± 10.4 ng/mL
MRT last [1, 5]: 6.5 ± 1.4 h
MRT last ([1]; oral BBR 200 mg/kg): 7.39 ± 1.71 h
MRT inf [1, 5]: 10.4 ± 2.32 h
MRT inf ([1]; oral BBR 200 mg/kg): 12.7 ± 5.85 h
half-life [1, 5]: 9.91 ± 5.26 h
half-life ([1]; oral BBR 200 mg/kg): 8.44 ± 5.55 h
activity of CYP51 compared with that in the strains alone (CYP51; four strains incubated with 50 mg/mL BBR for 72 h): not significantly different
abundance of Porphyromonadaceae (family level) (gut microbiota; after oral BBR, vs control group, P < 0.05 (Fig. S2)): significant increase
abundance of the genus Parabacteroides (gut microbiota; [6]): significant increase
abundances of five genera (Tyzzerella 3, Rikenellaceae RC9 gut group, Roseburia, Tyzzerella, Ruminococcus 1) (gut microbiota; [6]): significant decrease
production ratios of M1 and M2 (CYP51 enzyme lysate; BBR 10 μg/mL, CYP51 enzyme lysate compared with the control): significantly increased
share of BBR that could enter the blood (absorption rate) [4]: less than 10%

Second part, the compound after the results:

level in plasma (below the lower limit of quantitation) [1, 5]: < 1 ng/mL
SMILES: COc1c(O)ccc2cc3[n+](cc12)CCc1cc2c(cc1-3)OCO2 [M1, Thalifendine]

level in plasma (below the lower limit of quantitation) [1, 5]: < 1 ng/mL
SMILES: COc1ccc2cc3[n+](cc2c1O)CCc1cc2c(cc1-3)OCO2 [M2, Berberrubine]
